This note sets out measurements from publication PMC6790403 (International Journal of Nanomedicine, 2019).

SMILES strings stand for the structures. Marks after values point to notes of the source that are not given here.

Data set [1] deals with SKBR-3 cells. Kind of data set: Cell cycle distribution analysis. Type of data set: cell-based, human. The conditions noted are these: 24 hrs, at respective IC50. The essentials:
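After 24 hrs of exposure to test compound (SKBR-3 seeded at 1×10^5 cells per well), cells were collected and washed thrice in sterile PBS pH 7.4. They were fixed in chilled 70% ethanol and stained with propidium iodide (20 µg/mL) for 30 mins. DNA content was acquired over 15,000 events per sample, and phase distribution was compared with untreated control.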

Data set [2] concerns SKBR-3 cells. Nature of the data set: Cytotoxicity by MTT assay. Type of data set: cell-based. The conditions noted are these: Homo sapiens, SK-BR-3. In outline:
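SKBR-3 cells were grown in McCoy's 5A with 10% FBS, penicillin and streptomycin at 37°C under 5% CO2. Test compound was applied over a dose range in a time-dependent MTT assay. Growth inhibition was expressed as a percentage relative to controls, and IC50 was derived from the dose response.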
(In general: Formazan colour is commonly taken as a measure of viable cells.)

A further data set relates to SKBR-3 tumor. Kind of data set: In vivo therapeutic study on tumor-bearing xenograft mice. On the set-up: species or system athymic nude mice. The note with it: for average tumor volume: three IV doses of DOX 3 mg/kg on alternate days. The essentials: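 Athymic nude mice (CAnN.Cg-Foxn, 6 weeks, ~20 g) were inoculated subcutaneously in the left rear flank with 1×10^7 SKBR-3 cells in 200 μL medium. At 100–150 mm3, groups of three received IV saline or test compound, three doses of DOX 3 mg/kg equivalent on alternate days. Tumours were caliper-measured, body weight was monitored, and excised tumours were weighed after sacrifice (mean ± SD, n=3).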

The next data set has as its system MCF-7 cells. Nature of the data set: Cell cycle distribution analysis. Type of data set: cell-based, human. The conditions noted are these: 24 hrs, at respective IC50.
Data set [3] has as its system SKBR-3 cells. Nature of the data set: Apoptosis study by annexin V FITC. Type of data set: cell-based, human. The conditions noted are these: SKBR3 cells, 24 hrs, at respective IC50. The essentials:
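SKBR-3 cells seeded at 1×10^5 cells per well in McCoy's medium at 37°C and exposed to test compound for 24 hrs. Cells were then trypsinized, pelleted at 3000 rpm for 3 mins and PBS-washed. They were stained with FITC-annexin V plus propidium iodide, and the apoptotic fraction was quantified by flow cytometry.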

A further data set can be described thus: Pharmacokinetic study. Type of data set: in vivo, BALB/c mice.
The nature of a further data set: Cardiac toxicity study. Type of data set: in vivo, female BALB/c mice. The note with it: BALB/c mice. The essentials:
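Female BALB/c mice (~25 g, n=3 per group) received three consecutive IV injections totalling […] DOX, given as free drug or drug-equivalent nanoparticles. Controls were untreated/saline and blank nanoparticles. Weight was recorded every 48 hrs, and […] was taken under light anaesthesia 14 days after the last dose. Hearts were then excised and weighed, and SOD was kit-assayed in heart homogenate (ice-cold PBS, 10 mL/g).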

The mark [4] stands for this setting: BALB/c, mouse, plasma, iv, 10 mg/kg.
[5] abbreviates: plasma DOX, IV bolus, 10 mg/kg DOX or equivalent, BALB/c mice.

Broadly, the IC50 is the midpoint of a concentration-inhibition curve. Low readings indicate higher potency, high ones lower potency. As usually defined, the AUC(0-inf) is the area under the concentration-time curve extrapolated to infinity. A low value points to less exposure. As usually defined, the AUC(0-t) is the area under the concentration-time curve up to a stated or last time point. Lower therefore signals low exposure. A word on the Cmax: it is the highest concentration seen after dosing. What is called MRT inf is a mean duration of stay, worked out from the concentration-time curve. Usually MRT last stands for a mean duration of stay, worked out from the concentration-time curve. For orientation: Tmax means the time from dosing to the highest level. The term Vd denotes the apparent volume that relates the amount in the body to the concentration in plasma or blood. What is called clearance is the rate of elimination divided by the concentration. Broadly, the half-life is how long it takes for the measured level to halve. Low readings indicate fast loss, high ones slow loss.

Turning to `COc1cccc2c1C(=O)c1c(O)c3c(c(O)c1C2=O)C[C@@](O)(C(=O)CO)C[C@@H]3O[C@H]1C[C@H](N)[C@H](O)[C@H](C)O1` [DOX, (7S, 9S)-7-[(2R, 4S, 5S, 6S)-4-amino-5-hydroxy-6-methyloxan-2-yl]oxy-6,9,11-trihydroxy-9-(2-hydroxyacetyl)-4-methoxy-8,10-dihydro-7H-tetracene-5,12-dione], the “cell-arrest in S-phase” value in the data set on SKBR-3 cells [1] was found to be 22%. Also, half-maximal inhibition in the data set with SKBR-3 cells [2] (IC50) was put at 14.1 µM. Further, the “Average tumor weights of the excised tumors” value with SKBR-3 tumor (at the terminal experiment, SKBR-3 tumor, three IV doses of DOX 3 mg/kg) was 0.424 ± 0.06 g. Further, the average tumor volume in the data set with SKBR-3 tumor (day 15, SKBR-3 tumor) was determined as 500 mm^3. In the data set on SKBR-3 tumor (day 25, SKBR-3 tumor), the average tumor volume was 1790 mm^3. Further, the “cell-arrest in S-phase” value in the data set with MCF-7 cells is recorded as 8%. Besides, in the data set with SKBR-3 cells [3], the extent of apoptosis is 19.6%. In “Pharmacokinetic study” (setting [4]), this molecule registered an AUC(0-inf) of 2.93 ± 0.205 µg·h/mL, an AUC(0-t) of 2.88 ± 0.199 µg·h/mL, a maximum concentration (Cmax) of 0.911 ± 0.0505 µg/mL and a mean residence time MRT inf of 18.2 ± 0.86 h. Moreover, in “Pharmacokinetic study” (setting [4]), the mean residence time (MRT last) amounted to 16.2 ± 0.99 h, the Tmax is 0.25 ± 0.021 h, the Vd is 61.9 ± 4.8 L/kg and the clearance was 3.4 L/h/kg. The half-life in the data set “Pharmacokinetic study” (setting [4]) was 17.9 ± 2.1 h. Moreover, in “Pharmacokinetic study” (setting [5]), the AUMCinf is on record as 53,296.5±2600 hrs.hrs.ng/mL and the AUMClast is given as 46,707.8±2202.6 hrs.hrs.ng/mL. In the data set “Cardiac toxicity study” (2 weeks after final dosing), the Heart weight amounted to 0.1420 ± 0.025 g. Moreover, in “Cardiac toxicity study” (14 days after last dose), the LV fractional shortening entry is given as “significant decrease”. Moreover, the “histopathology of heart sections” value in “Cardiac toxicity study” (hematoxylin and eosin staining) is “Remarkable changes in degradation in cardiac muscle with vacuolization and edema of the cells”. In addition, the “% SOD” value in “Cardiac toxicity study” (heart homogenate, 2 weeks after final dosing) is 34.02±4.5^a,b %.
